Screening results: PubChem, several laboratories
XBP1 UPR activ: adaptive UPR (XBP1) activation | activation, % at 20 µM | CHO-XBP1 luciferase reporter, IRE1-XBP1 UPR activation, luminescence; percent of tunicamycin response, DMSO as zero | AID 463104 | 0.33% of 330,000 active;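 active = versus positive control, 20 µM dose yields 30% or more activation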;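 also: 100% = tunicamycin at 10 µg/mL and 0% = DMSO only wells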
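Signal: luciferase luminescence; Assay system: CHO-XBP1 luciferase reporter cells; Amount: one thousand reporter cells per well; Dosing: 20 µM single concentration, DMSO 1%; Benchmarks: high control tunicamycin 10 µg/mL final, low control DMSO vehicle only; Schedule: 6 h compound exposure at 37 °C, 5% CO2; Evaluation: percent activation relative to tunicamycin reference.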
CHOP inhibitor: inhibitors of CHOP induction in ER stress response; CHO-K1 CHOP-promoter luciferase, tunicamycin-induced, 15-18 h; inhibition, % at 10 µM; 3.8% of 220,000 active;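 active = compounds that reduced the stress-induced luciferase reporter signal by more than about 70% of percent inhibition, limit read from the data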;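 also: 0% = tunicamycin plus vehicle and 100% = wells without tunicamycin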
Beta2AR agonist: human beta-2 adrenergic receptor agonism by FAP | Am2.2-beta2AR cells, FAP receptor internalization, flow cytometry | P07550 | response, % (test concentration not listed) | AID 504454 | 0.43% of 340,000 active;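 active = response above a set limit, near 3 SD of response in nonfluorescent compounds, cut at about 42% in these data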
Target sequence (P07550 whole entry, looked up): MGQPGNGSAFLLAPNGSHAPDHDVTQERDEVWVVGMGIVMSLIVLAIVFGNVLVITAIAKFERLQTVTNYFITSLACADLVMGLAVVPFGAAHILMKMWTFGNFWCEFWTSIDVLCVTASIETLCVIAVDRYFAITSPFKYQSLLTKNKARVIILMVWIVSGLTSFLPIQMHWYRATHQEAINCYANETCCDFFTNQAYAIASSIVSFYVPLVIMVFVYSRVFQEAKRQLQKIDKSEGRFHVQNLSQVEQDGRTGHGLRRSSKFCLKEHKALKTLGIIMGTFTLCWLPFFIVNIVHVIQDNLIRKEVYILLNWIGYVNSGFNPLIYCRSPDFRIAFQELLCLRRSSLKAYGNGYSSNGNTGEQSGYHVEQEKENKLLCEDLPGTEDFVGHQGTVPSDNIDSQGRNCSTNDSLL
UPR CHOP act: activators of apoptotic arm of unfolded protein response (CHOP); CHO-CHOP luciferase reporter, UPR activation, luminescence; percent of tunicamycin response over DMSO baseline; activation, % at 10 µM; 0.34% of 330,000 active; AID 449763;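 active = at 10 µM dose, activation of 40% or more, normalized to positive control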;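 also: 100% = tunicamycin at 10 µg/mL and 0% = DMSO alone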
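System: CHO CHOP reporter cells. Amount: 500 cells per well. Buffer or medium: F12 medium, 10% FBS. Compound dosing: one dose, 10 µM in 0.5% DMSO. Incubation: 6 h compound exposure at 37 °C after overnight seeding. Technique: Steady-Glo luciferase luminescence. Benchmarks: tunicamycin and DMSO controls.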
Dynein transport: dynein cargo transport inhibition; z-score, hits read low; 3617.4 mouse cells, GR-EGFP nuclear translocation imaging; test concentration mostly 20 µM; stimulated with dexamethasone, 1 µM; hits give low values; 0.47% of 220,000 active; AID 1381;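 active = plate z-score of nuclear minus cytoplasmic receptor signal below a set negative limit, without overly bright fluorescence or cell loss, cut at about -3.5 in these data, passing the limit was not always enough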;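 also: z-score of nuclear minus cytoplasmic ring GR-EGFP intensity difference per well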
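Buffer or medium: tet-free, stripped-serum medium; Also added: dexamethasone, 1.0 µM final; Technique: high-content fluorescence imaging after fixation; Times: 48 h induction, 1 h compound, 30 min dex at 37 °C; Read-out: per-cell GR-EGFP intensity, nucleus versus surrounding cytoplasmic ring, well-averaged.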
p-CIP stab down: p/CIP protein destabilization; Q05BA5; F442A p/CIP-EGFP cells, EGFP fluorescence, 16 h; decrease of EGFP signal, % at 10 µM; 0.01% of 290,000 active; AID 1984;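 active = EGFP signal decrease of at least 30% at 10 µM or well 3 SD below plate mean, unless failing retest; inactive = the rest, including hits failing retest or dose response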
UPR CHOP confirm: confirmation of apoptotic unfolded protein response (CHOP) activators; shares compounds with UPR CHOP act; CHO-CHOP cells, CHOP-luciferase reporter luminescence; percent of tunicamycin response, DMSO as zero; activation, % at 10 µM; 64% of 1,000 active; AID 463112; in the data active = activation above about 33%;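 also: 0% = DMSO wells and 100% = tunicamycin 10 µg/mL wells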
XBP1 UPR conf: confirmation of adaptive unfolded protein response (XBP1) activators; 63% of 1,000 active; activation, % at 20 µM; CHO-XBP1 IRE1-XBP1 luciferase reporter, luminescence; shares compounds with XBP1 UPR activ;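 active = reporter signal at least 30% of the positive control's activation in two or more of four replicate wells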;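 also: plate controls were DMSO negative control for no effect and tunicamycin 10 µg/mL positive control for full effect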
* = called active by the depositor; nt = no result shown. This is one part of a sample in which hits are shown more often than they occur.

SMILES	XBP1 UPR activ	CHOP inhibitor	Beta2AR agonist	UPR CHOP act	Dynein transport	p-CIP stab down	UPR CHOP confirm	others
COc1cccc(C(=O)Oc2c(CN3CCOCC3)cc(Cl)c3cccnc23)c1	19	-58	-4	80*	-1.5	7	28
Cc1ccc(C(=O)C(C(=O)/C=C/c2ccccc2)=C2SCCCS2)cc1	30*	-79	17	75*	-4.5*	-8	96*	XBP1 UPR conf=39*
C=C[C@]1(C)C[C@@H](OC(=O)CSCCN(CC)CC)[C@]2(C)C(C)CC[C@]3(CCC(=O)[C@H]32)[C@@H](C)[C@@H]1O (stereo partly specified)	-6	nt	9	0	nt	nt	nt
CCN(CC)CCNCC(O)(c1ccc(Cl)cc1)c1ccc(Cl)cc1	-1	-22	9	-2	-0.67	-2	nt
COc1ccc(CNC(=O)COc2ccc(C(=O)c3ccc(F)cc3)cc2)cc1	4	-9	1	56*	-1.1	-3	-2
CC(C)n1c(SCC(=O)Nc2nc3ccccc3s2)nc2c1c(=O)n(C)c(=O)n2C	4	21	12	3	0.21	nt	nt
Cc1cc(SCC(=O)N/N=C/c2ccc(O)c(O)c2)c(C)cc1Br	23	-2	10	57*	-0.72	14	20
O=C(/C=C/c1ccc2ccccc2n1)N1CCN(S(=O)(=O)c2ccc(F)cc2)CC1	-3	34	2	0	-1.1	-7	nt
CS(=O)(=O)N1CCN(c2ccc(NC(=O)C(c3ccccc3)c3ccccc3)cc2)CC1	-1	39	9	-1	-0.061	9	nt
O=C(CN(c1ccccc1)S(=O)(=O)c1ccccc1)N/N=C/c1ccco1	-1	-2	-7	2	1.1	13	nt
COc1ccccc1N=c1oc2c(OC)cccc2cc1C(=O)NCc1ccco1	69*	83*	1	76*	-0.75	-9	67*	XBP1 UPR conf=17
COc1ccc(/C=C/C(=O)NC(=S)Nc2ccc(S(N)(=O)=O)cc2)cc1OC	-8	nt	-1	-1	nt	-6	nt
CCN=c1scc(C)n1/N=C/c1ccc(O)c(O)c1O	7	10	8	79*	-1	-8	9
Cc1ccc(NC(=O)NC2(C(=O)NCc3ccccc3)CCCCC2)cc1	-2	66	5	-2	nt	-1	nt
Oc1ccc(/C=N/Nc2ncnc3c2ncn3Cc2ccccc2)cc1O	136*	-55	19	223*	-0.79	-10	67*	XBP1 UPR conf=76*
CC(C)c1ccc(NC(=O)/C(C#N)=C/c2ccncc2)cc1	17	nt	20	59*	nt	4	97*
Cc1noc2ncnc(Sc3ccc(Br)cc3)c12	-11	13	8	229*	-1.4	-11	124*
COc1ccc(C)cc1NC(=O)Nc1cccc(C)c1	2	27	-2	2	0.41	5	nt
Oc1c(Cl)cc(CN2CCCCC2)c2cccnc12	27	nt	10	84*	nt	-13	74*
O=C(NCC(=O)N1CC=C(c2ccccc2)CC1)c1ccccc1Br	1	nt	1	4	nt	-8	nt
COc1ccc(C=NNc2ccc([N+](=O)[O-])cn2)cc1	nt	nt	-3	nt	nt	nt	nt
COc1ccc(N=c2oc3c(OC)cccc3cc2C(=O)NCc2ccco2)cc1OC	45*	-33	17	76*	0.45	-4	45*	XBP1 UPR conf=17
Cc1ccc(C(=O)CSc2nc(N)cc(=O)[nH]2)cc1C	-2	nt	7	nt	nt	-4	-1
COc1ccccc1NC(=O)Nc1nnc(-c2ccco2)s1	0	4	nt	1	0.82	-1	nt
CCCCC(CC)CN=C(N)NC(N)=NCCCCCCN=C(N)NC(N)=NCC(CC)CCCC (stereo unspecified)	1	nt	-552	54*	nt	nt	38*
SMILES	XBP1 UPR activ	CHOP inhibitor	Beta2AR agonist	UPR CHOP act	Dynein transport	p-CIP stab down	UPR CHOP confirm	others
COc1cccc(/C=N/Nc2nc(Nc3ccccc3)nc(-n3nc(C)cc3C)n2)c1O	10	87*	11	93*	0.66	-27	95*
O=c1nc(Nc2cccc(Cl)c2)oc2cc(Cl)oc(=O)c12	-2	5	39	41*	-3	0	73*
O=[N+]([O-])c1cccc(/C=C/c2nc(C=Nc3ccccc3)c(O)o2)c1	36*	8	2	2	2	1	nt	XBP1 UPR conf=24
CN(C(=O)Cn1cccc1C1=NC(c2ccccc2)CO1)c1ccccc1 (stereo unspecified)	0	26	6	-1	-0.19	-6	nt
Fc1ccc(-c2csc3ncnc(Cl)c23)cc1	-1	26	-5	-1	-2.8	-12	nt
COc1cc(Cl)c(NC2=CC(=O)C(=O)c3ccccc32)c(OC)c1	13	nt	22	51*	nt	nt	18
COc1cccc2[nH]c3c(N4CCc5ccccc5C4)ncnc3c12	8	-30	nt	4	0.47	-12	nt
Cn1c(=O)c2c(SCC(=O)Nc3cccc(F)c3)nc(-c3ccco3)nc2n(C)c1=O	481*	nt	-1	158*	nt	-2	0	XBP1 UPR conf=4
N#CCc1ccc(C(=O)c2ccccc2)s1	-2	56	-11	1	-0.56	-16	nt
Cn1c(O)c(N=NC(=O)c2ccco2)c2ccccc21	-5	1	-23	2	2.5	1	nt
C#CC(=O)CC1(CN(Cc2ccccc2)C(=O)OC(C)(C)C)CCCCC1	nt	nt	1	nt	nt	nt	nt
C[C@@H]1C[C@H]2[C@@H]3CCC4=CC(=O)C=C[C@]4(C)[C@@]3(Cl)[C@@H](O)C[C@]2(C)[C@@]1(OC(=O)c1ccco1)C(=O)CCl	79*	nt	20	6	nt	nt	nt	XBP1 UPR conf=58*
Cn1c(SCCS(=O)(=O)c2ccc(Cl)cc2)nnc1-c1ccccc1	-3	19	-1	0	-0.27	-4	nt
Cc1cc(NC(=O)c2cc(-c3ccccn3)nc3ccc(Br)cc23)no1	34*	nt	16	58*	nt	-4	61*	XBP1 UPR conf=33*
Cc1c(NC(=O)c2cccc(NC(=O)COc3ccc(C#N)cc3)c2)c(=O)n(-c2ccccc2)n1C	-2	nt	0	-2	nt	nt	nt
O=C(C[n+]1ccc(-c2cc(C(=O)Nc3cccc(C(F)(F)F)c3)c3ccccc3n2)cc1)c1cccc([N+](=O)[O-])c1	106*	81*	1	11	1.8	-10	nt	XBP1 UPR conf=91*
Cn1c(=NC(=O)CCl)sc2ccccc21	-2	nt	-1	41*	-0.96	-2	23
S=c1[nH]nc(C2CCCCC2)n1/N=C/c1ccc(Br)cc1	1	nt	-5	0	nt	-6	nt
O=C(/C=C/c1ccc(O)c(O)c1)c1ccc(S(=O)(=O)N2CCCCCC2)cc1	24	10	19	90*	-2.2	5	23
CSC1=NC(C)(C)C=C(/C=C/c2ccc(Cl)cc2)N1	35*	-22	84*	8	-2.4	-8	nt	XBP1 UPR conf=45*
O=C(Nc1ccc(Br)cc1)c1cc(-c2ccncc2)nc2ccccc12	122*	nt	1	67*	nt	nt	29	XBP1 UPR conf=105*
CCn1c(O)c(C2=c3ccccc3=NC2=O)c2cc(Br)ccc21	-7	23	nt	111*	0.4	4	83*
